Measurements from ChEMBL document CHEMBL3352189 (J Med Chem, 2014).

How the values were obtained:
[1] = tested on: Venezuelan equine encephalitis virus; experiment: Antiviral activity against Venezuelan equine encephalitis virus TC83 infected in Vero 76 cells assessed as reduction in virus-induced cytopathic effect after 2 days by Celltiter-Glo reagent based assay; type: functional, organism-based; conditions: TC83, Vero 76, 48 h
[2] = Cytotoxicity against african green monkey Vero 76 cells after 3 days by Celltiter-Glo reagent based assay; type: cell-based; conditions: chlorocebus sabaeus, vero 76, 72 h
Outline: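 Vero 76 cells were seeded overnight at 12 000/well and given an 8-point 2-fold compound series (20 mM DMSO stock) in EMEM/10% FBS with no virus. Viability was read by CellTiter-Glo after 3 days relative to untreated cells. Run in duplicate; CC50 from a four-parameter logistic or sigmoidal fit.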

[3] = Selectivity index, ratio of CC50 for african green monkey Vero 76 cells to EC50 for Venezuelan equine encephalitis virus TC83; type: toxicity, cell-based; conditions: read-out: Ratio CC50/EC50

SMILES	EC50 [1]	CC50 [2]	selectivity ratio [3]
CN1CCN(C)/C(=N/c2ccc(C(F)(F)F)cc2C(=O)Nc2ccccc2)C1	22.3 µM	> 50 µM	> 2.2
CN1CCN(C)/C(=N/c2ccccc2C(=O)Nc2ccccc2)C1	> 25 µM	> 50 µM	–
O=c1c2cc([N+](=O)[O-])ccc2nc(CN2CCCNCC2)n1-c1ccccc1	0.9 µM	> 50 µM	> 55.6
CCN1CCN(Cc2nc3ccc([N+](=O)[O-])cc3c(=O)n2-c2ccc(F)cc2)CC1	0.8 µM	> 50 µM	> 62.5
O=c1c2cc([N+](=O)[O-])ccc2nc(CN2CCCCC2)n1-c1ccccc1F	4.7 µM	> 50 µM	> 10.6
CCN1CCN(Cc2nc3ccccc3c(=O)n2-c2ccccc2F)CC1	> 25 µM	> 50 µM	–
CN1CCN(C)/C(=N/c2ccc([N+](=O)[O-])cc2C(=O)NCc2ccccc2)C1	3.7 µM	> 50 µM	> 13.5
CN1CCN(C)/C(=N/c2ccc(C#N)cc2C(=O)Nc2ccccc2)C1	0.4 µM	> 50 µM	> 125
CCN1CCN(Cc2nc3ccc(S(=O)(=O)O)cc3c(=O)n2-c2ccccc2)CC1	> 25 µM	> 50 µM	–
COc1ccc(-n2c(CN3CCNCC3)nc3ccc([N+](=O)[O-])cc3c2=O)cc1	0.2 µM	> 50 µM	> 250
CN1CCN(C)/C(=N/c2ccc([N+](=O)[O-])cc2C(=O)Nc2ccccc2F)C1	0.2 µM	> 50 µM	> 250
O=C1CN(Cc2nc3ccc([N+](=O)[O-])cc3c(=O)n2-c2ccccc2F)CCN1	> 25 µM	> 50 µM	–
CCN1CCN(Cc2nc3ccc([N+](=O)[O-])cc3c(=O)n2Cc2ccccc2)CC1	> 25 µM	> 50 µM	–
CCN1CCN(C)C/C1=N\c1ccc([N+](=O)[O-])cc1C(=O)Nc1ccccc1	0.05 µM	> 50 µM	> 1000
CN1CCN(Cc2nc3ccc([N+](=O)[O-])cc3c(=O)n2-c2ccccc2F)CC1	0.8 µM	> 50 µM	> 62.5
CN1CCN(C)/C(=N/c2ccc(C#N)cc2C(=O)Nc2cccc(F)c2)C1	0.8 µM	> 50 µM	> 62.5
CN(C)c1cccc(-n2c(CN3CCNCC3)nc3ccc([N+](=O)[O-])cc3c2=O)c1	> 25 µM	> 50 µM	–
CN(C)c1ccc(-n2c(CN3CCNCC3)nc3ccc([N+](=O)[O-])cc3c2=O)cc1	> 25 µM	> 50 µM	–
CCN1CCN(Cc2nc3ccc(C#N)cc3c(=O)n2-c2ccccc2)CC1	1.1 µM	> 50 µM	> 45.5
CCN1CCN(c2nc3ccc([N+](=O)[O-])cc3c(=O)n2-c2ccccc2)CC1	> 25 µM	> 50 µM	–
CN1CCN(C)/C(=N/c2cc(F)c(F)cc2C(=O)Nc2ccccc2)C1	4.4 µM	> 50 µM	> 11.4
CCN1CCN(Cc2nc3ccc(C(=O)N(C)C)cc3c(=O)n2-c2ccccc2)CC1	> 25 µM	> 50 µM	–
CCN1CCN(Cc2nc3ccc(-c4nnn[nH]4)cc3c(=O)n2-c2ccccc2)CC1	> 25 µM	> 50 µM	–
COc1ccccc1NC(=O)c1cc([N+](=O)[O-])ccc1/N=C1\CN(C)CCN1C	33.7 µM	> 50 µM	> 1.5
O=c1c2cc([N+](=O)[O-])ccc2nc(CN2CCNCC2)n1-c1ccsc1	1.4 µM	> 50 µM	> 35.7
COc1cccc(NC(=O)c2cc([N+](=O)[O-])ccc2/N=C2\CN(C)CCN2C)c1	8.1 µM	> 50 µM	> 6.2
CNCCCN(C)Cc1nc2ccc([N+](=O)[O-])cc2c(=O)n1-c1ccccc1	0.6 µM	> 50 µM	> 83.3
CC(C)N1CCN(Cc2nc3ccc([N+](=O)[O-])cc3c(=O)n2-c2ccccc2F)CC1	4.4 µM	> 50 µM	> 11.4

SMILES	EC50 [1]	CC50 [2]	selectivity ratio [3]
O=c1c2cc([N+](=O)[O-])ccc2nc(CN2CCNCC2)n1-c1ccccc1F	0.2 µM	> 50 µM	> 250
CN1CCN(C)/C(=N/c2ccc([N+](=O)[O-])cc2C(=O)Nc2cccc(F)c2)C1	0.1 µM	> 50 µM	> 500
COc1cccc(-n2c(CN3CCNCC3)nc3ccc([N+](=O)[O-])cc3c2=O)c1	5.1 µM	> 50 µM	> 9.8
O=c1c2cc([N+](=O)[O-])ccc2nc(CN2CCCNC2)n1-c1ccccc1	1.1 µM	> 50 µM	> 45.5
CC(C)NC(=O)c1cc([N+](=O)[O-])ccc1/N=C1\CN(C)CCN1C	> 25 µM	> 50 µM	–
CN1CCN(C)/C(=N/c2cc(F)c(C#N)cc2C(=O)Nc2ccccc2)C1	0.4 µM	> 50 µM	> 125
CN1CCN(C)/C(=N/c2ccc([N+](=O)[O-])cc2C(=O)Nc2ccc(F)cc2)C1	0.09 µM	> 50 µM	> 556
CCN1CCN(Cc2nc3ccc(I)cc3c(=O)n2-c2ccccc2)CC1	17.1 µM	> 50 µM	> 2.9
CCN1CCN(Cc2nc3ccc([N+](=O)[O-])cc3c(=O)[nH]2)CC1	> 25 µM	> 50 µM	–
CCN1CCN(Cc2nc3ccc(C(F)(F)F)cc3c(=O)n2-c2ccccc2F)CC1	> 25 µM	> 50 µM	–
CCN1CCN(Cc2nc3ccc([N+](=O)[O-])cc3c(=O)n2-c2ccccc2)CC1	0.3 µM	> 50 µM	> 167
CN1CCN(C)/C(=N/c2ccc(F)cc2C(=O)Nc2ccccc2)C1	6.4 µM	> 50 µM	> 7.8
O=c1c2cc([N+](=O)[O-])ccc2nc(CN2CCN(c3ccccc3)CC2)n1-c1ccccc1F	> 25 µM	> 50 µM	–
O=c1c2cc([N+](=O)[O-])ccc2nc(CN2CCNCC2)n1-c1ccccc1	0.2 µM	> 50 µM	> 250
CCN1CCN(Cc2nc3ccc(-c4ccccn4)cc3c(=O)n2-c2ccccc2)CC1	> 25 µM	> 50 µM	–
CCN1CCN(Cc2nc3ccc(C(N)=O)cc3c(=O)n2-c2ccccc2)CC1	> 25 µM	> 50 µM	–
COc1ccccc1-n1c(CN2CCNCC2)nc2ccc([N+](=O)[O-])cc2c1=O	> 25 µM	> 50 µM	–
CCN1CCN(Cc2nc3ccc(-c4cccnc4)cc3c(=O)n2-c2ccccc2)CC1	> 25 µM	> 50 µM	–
CN1CCN(C)/C(=N/c2cc(F)ccc2C(=O)Nc2ccccc2)C1	> 25 µM	> 50 µM	–
CCN1CCN(Cc2nc3ccc([N+](=O)[O-])cc3c(=O)n2-c2cccc(F)c2)CC1	0.4 µM	> 50 µM	> 125
CN1CCN(C)/C(=N/c2ccc([N+](=O)[O-])cc2C(=O)Nc2ccsc2)C1	0.5 µM	> 50 µM	100
CCN1CCN(Cc2nc3ccc([N+](=O)[O-])cc3c(=O)n2C)CC1	> 25 µM	> 50 µM	–
CCN1CCN(Cc2nc3ccc(C(=O)O)cc3c(=O)n2-c2ccccc2)CC1	> 25 µM	> 50 µM	–
O=c1c2cc([N+](=O)[O-])ccc2nc(CN2CCOCC2)n1-c1ccccc1F	8.7 µM	> 50 µM	> 5.7
COC(=O)c1ccc(/N=C2\CN(C)CCN2C)c(C(=O)Nc2ccccc2)c1	2 µM	> 50 µM	> 25
CCN1CCN(Cc2nc3ccc([N+](=O)[O-])cc3c(=O)n2C(C)C)CC1	> 25 µM	> 50 µM	–
CN1CCN(C)/C(=N/c2ccc(C#N)cc2C(=O)Nc2ccccc2F)C1	3.7 µM	> 50 µM	> 13.5
